Laboratory results from ChEMBL document CHEMBL1126276, “Synthesis and antimalarial properties of 1-imino derivatives of 7-chloro-3-substituted-3,4-dihydro-1,9(2H,10H)-acridinediones and related structures” (J Med Chem, 1992).

Legend:
Assay type in all cases: functional
Plasmodium berghei [1] = experiment: Antimalarial activity in Plasmodium berghei infected mice (Mus musculus) after subcutaneous 320 mg/kg dose
Outline: (§1)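 Normal drug-sensitive P. berghei strain in mice. Compound dissolved or suspended in sesame or peanut oil, given parenterally as a single subcutaneous dose 72 h postinfection.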

Plasmodium berghei [2] = experiment: Antimalarial activity in Plasmodium berghei infected mice (Mus musculus) after subcutaneous 640 mg/kg dose; outline: as §1
Plasmodium berghei [3] = experiment: Antimalarial activity in Plasmodium berghei infected mice (Mus musculus) after 160 mg/kg subcutaneous dose
Outline: (§2)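 […] in mice infected with a normal drug-sensitive P. berghei strain. Compound dissolved or suspended in sesame or peanut oil, given as a single subcutaneous dose 72 h postinfection.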

Plasmodium berghei [4] = experiment: Antimalarial activity in Plasmodium berghei infected mice (Mus musculus) after 320 mg/kg subcutaneous dose; outline: as §2
Plasmodium berghei [5] = experiment: (§3) Antimalarial activity in Plasmodium berghei infected mice (Mus musculus) after 80 mg/kg subcutaneous dose; outline: as §2
Plasmodium berghei [6] = experiment: Antimalarial activity in Plasmodium berghei infected mice (Mus musculus) after subcutaneous 160 mg/kg dose; outline: as §1
Plasmodium berghei [7] = experiment: (§4) Antimalarial activity in Plasmodium berghei infected mice (Mus musculus) after 40 mg/kg subcutaneous dose; outline: as §2
Plasmodium berghei [8] = experiment: as §4; outline: as §1; remark: listed apart in the source
Plasmodium berghei [9] = experiment: as §3; outline: as §1; remark: listed apart in the source
Plasmodium berghei [10] = experiment: Antimalarial activity in Plasmodium berghei infected mice (Mus musculus) after 20 mg/kg subcutaneous dose; outline: as §2
Plasmodium berghei [11] = experiment: Antimalarial activity Plasmodium berghei infected mice (Mus musculus) after 640 mg/kg subcutaneous dose; outline: as §2

| SMILES | No. of cured mice (Plasmodium berghei [1]) | No. of cured mice (Plasmodium berghei [2]) | Delta mean survival time (Plasmodium berghei [3]) | Delta mean survival time (Plasmodium berghei [4]) | Delta mean survival time (Plasmodium berghei [5]) | No. of cured mice (Plasmodium berghei [6]) | Delta mean survival time (Plasmodium berghei [7]) | No. of cured mice (Plasmodium berghei [8]) | No. of cured mice (Plasmodium berghei [9]) | Delta mean survival time (Plasmodium berghei [10]) | Delta mean survival time (Plasmodium berghei [11]) | No. of cured mice (Plasmodium berghei [8]; 40 mg/kg) | Delta mean survival time (Plasmodium berghei [10]; 20 mg/kg) | Delta mean survival time (Plasmodium berghei [5]; 80 mg/kg) | Delta mean survival time (Plasmodium berghei [7]; 40 mg/kg) |
| --- | --- | --- | --- | --- | --- | --- | --- | --- | --- | --- | --- | --- | --- | --- | --- |
| O=c1c2c(n(O)c3ccc(Cl)cc13)CC(c1cccc(C(F)(F)F)c1)C/C2=N\Cc1ccc(Cl)c(Cl)c1 (stereo unspecified) | 2 | 5 | 8.4 | 11.5 | 4.4 | – | – | – | – | – | – | – | – | – | – |
| CN(C)CCC/N=C1\CC(c2c(Cl)cccc2Cl)Cc2c1c(=O)c1cc(Cl)ccc1n2O (stereo unspecified) | 1 | 5 | 9.4 | 7.2 | 4.1 | 1 | 1.2 | – | – | – | – | – | – | – | – |
| CN(C)CCC/N=C1\CC(c2ccc(Cl)c(Cl)c2)Cc2nc3ccc(Cl)cc3c(O)c21 (stereo unspecified) | 5 | 5 | – | – | 11.8 | 5 | 9.8 | 3 | 4 | 9.2 | – | – | – | – | – |
| CN(C)CCC/N=C1\CC(c2cccc3ccccc23)Cc2c1c(=O)c1cc(Cl)ccc1n2O (stereo unspecified) | 4 | 5 | 9.3 | 4.7 | 7.1 | 1 | 2.6 | – | – | – | – | – | – | – | – |
| NCC/N=C1\CC(c2ccc(Cl)cc2Cl)Cc2nc3ccc(Cl)cc3c(O)c21 (stereo unspecified) | – | 5 | – | – | – | 5 | – | 5 | – | – | – | – | – | – | – |
| CN(C)CCC/N=C1\CC(c2cccc(Br)c2)Cc2c1c(=O)c1cc(Cl)ccc1n2O (stereo unspecified) | 2 | 5 | 9.4 | 10.2 | 5.3 | – | 1.6 | – | – | – | – | – | – | – | – |
| CCN(CC)CC/N=C1\CC(c2ccc(C(F)(F)F)cc2)Cc2nc3ccc(Cl)cc3c(O)c21 (stereo unspecified) | – | 5 | – | – | – | 5 | 17.6 | 3 | – | – | – | – | – | – | – |
| CCN1CCCC(/N=C2\CC(c3ccc(Cl)c(Cl)c3)Cc3c2c(=O)c2cc(Cl)ccc2n3O)C1 (stereo unspecified) | 4 | 5 | 8.3 | 8.8 | 7.2 | 2 | – | – | – | – | – | – | – | – | – |
| CC1C(=O)c2c(nc3ccc(Cl)cc3c2O)CC1c1ccc(Cl)c(Cl)c1 (stereo unspecified) | 5 | 5 | – | – | – | 5 | 10.8 | 3 | 5 | 8.2 | – | – | – | – | – |
| CN(C)CCC/N=C1\CC(c2ccc(Cl)c(C(F)(F)F)c2)Cc2nc3ccc(Cl)cc3c(O)c21 (stereo unspecified) | 5 | 5 | – | – | – | 5 | 8.7 | 4 | 5 | 7.5 | – | – | – | – | – |
| CN(C)CCC/N=C1\CC(c2ccc(N(C)C)cc2)Cc2c1c(=O)c1cc(Cl)ccc1n2O (stereo unspecified) | 3 | 5 | 6.8 | 7.4 | 0.9 | – | – | – | – | – | – | – | – | – | – |
| CCN(CC)CCCCCCC/N=C1\CC(c2ccc(C(F)(F)F)cc2)Cc2nc3ccc(Cl)cc3c(O)c21 (stereo unspecified) | – | 3 | 23.1 | – | – | 3 | 9.6 | 4 | – | – | 0.1 | – | – | – | – |
| CCN(CC)C1CCC(/N=C2\CC(c3ccc(Cl)c(Cl)c3)Cc3c2c(=O)c2cc(Cl)ccc2n3O)CC1 (stereo unspecified) | 3 | 5 | – | 12.1 | 7.2 | 5 | 5.6 | – | – | – | – | – | – | – | – |
| CCCC/N=C1\CC(c2ccc(C(F)(F)F)cc2)Cc2c1c(=O)c1cc(Cl)ccc1n2O (stereo unspecified) | 5 | 5 | – | – | 10.2 | 5 | 8.5 | 1 | 3 | 5.3 | – | – | – | – | – |
| O=c1c2c(n(O)c3ccc(Cl)cc13)CC(c1ccc(Cl)c(Cl)c1)C/C2=N\CCCN(CCO)CCO (stereo unspecified) | 5 | 5 | 10.6 | – | 7.9 | 4 | 5.6 | – | 1 | 1.2 | – | – | – | – | – |
| CN(C)c1ccc(C2CC(=O)c3c(n(O)c4ccc(Cl)cc4c3=O)C2)cc1 (stereo unspecified) | 3 | 5 | 6.6 | 6.8 | 5.8 | 1 | 1.6 | – | – | – | – | – | – | – | – |

| SMILES | No. of cured mice (Plasmodium berghei [1]) | No. of cured mice (Plasmodium berghei [2]) | Delta mean survival time (Plasmodium berghei [3]) | Delta mean survival time (Plasmodium berghei [4]) | Delta mean survival time (Plasmodium berghei [5]) | No. of cured mice (Plasmodium berghei [6]) | Delta mean survival time (Plasmodium berghei [7]) | No. of cured mice (Plasmodium berghei [8]) | No. of cured mice (Plasmodium berghei [9]) | Delta mean survival time (Plasmodium berghei [10]) | Delta mean survival time (Plasmodium berghei [11]) | No. of cured mice (Plasmodium berghei [8]; 40 mg/kg) | Delta mean survival time (Plasmodium berghei [10]; 20 mg/kg) | Delta mean survival time (Plasmodium berghei [5]; 80 mg/kg) | Delta mean survival time (Plasmodium berghei [7]; 40 mg/kg) |
| --- | --- | --- | --- | --- | --- | --- | --- | --- | --- | --- | --- | --- | --- | --- | --- |
| CCCCN(CCCC)CC/N=C1\CC(c2cccc(C(F)(F)F)c2)Cc2c1c(=O)c1cc(Cl)ccc1n2O (stereo unspecified) | 5 | 5 | 11.6 | – | 7 | 3 | 9.6 | 1 | – | 5.4 | – | – | – | – | – |
| CN(C)CCC/N=C1/c2c([nH]c3ccc(Cl)cc3c2=O)CC(c2ccc(Cl)c(Cl)c2)C1c1ccccc1 (stereo unspecified) | 5 | 5 | 12.2 | – | 14.2 | 2 | 7.7 | – | 1 | 3.1 | – | – | – | – | – |
| CC(C)C1CC(=O)c2c(n(O)c3ccc(Cl)cc3c2=O)C1 (stereo unspecified) | – | 5 | 3.5 | 8.3 | 1.7 | – | 0.3 | – | – | 0.1 | – | – | – | – | – |
| C=CCNCC/N=C1\CC(c2cccc(C(F)(F)F)c2)Cc2c1c(=O)c1cc(Cl)ccc1n2O (stereo unspecified) | 5 | 5 | – | – | 9.4 | 5 | 5.9 | 2 | 1 | 3 | – | – | – | – | – |
| CN(C)CCC/N=C1\CC(c2ccc(Cl)c(Cl)c2)Cc2c1c(=O)c1cc(Cl)ccc1n2O (stereo unspecified) | 5 | 5 | – | – | 17.2 | 5 | 12.7 | 3 | 3 | 7.1 | – | – | – | – | – |
| CC(C/N=C1\CC(c2ccc(C(F)(F)F)cc2)Cc2nc3ccc(Cl)cc3c(O)c21)N(C)C (stereo unspecified) | – | 5 | – | – | – | 5 | – | 5 | – | – | – | – | – | – | – |
| CN(C)CCC/N=C1\CC(c2ccccc2)Cc2c1c(=O)c1cc(Cl)ccc1n2O (stereo unspecified) | – | 5 | 4.2 | 8.8 | 1.2 | – | 0.6 | – | – | – | – | – | – | – | – |
| C=CCn1c2c(c(=O)c3cc(Cl)ccc31)C(=O)CC(c1ccc(C(F)(F)F)cc1)C2 (stereo unspecified) | – | 4 | 12.6 | – | – | – | 8.5 | 1 | – | – | 15 | – | – | – | – |
| CC1/C(=N\CCCN(C)C)c2c(nc3ccc(Cl)cc3c2O)CC1c1ccc(Cl)c(Cl)c1 (trans isomer) | 5 | – | – | – | – | 5 | – | – | 4 | – | – | 1 | 5.3 | 15 | 7.2 |
| CCN(CC)CCCC(C)/N=C1\CC(c2ccc(Cl)c(Cl)c2)Cc2c1c(=O)c1cc(Cl)ccc1n2O (stereo unspecified) | 5 | 5 | – | – | 9.6 | 5 | 6.1 | 1 | 1 | – | – | – | – | – | – |
| CN(C)CCC/N=C1\CC(c2ccc(C(F)(F)F)cc2)Cc2nc3ccc(Br)cc3c(O)c21 (stereo unspecified) | 5 | 2 | – | – | – | 5 | 9.3 | 1 | 5 | 6 | 25.7 | – | – | – | – |
| CCCCNCCC/N=C1\CC(c2ccc(Cl)c(Cl)c2)Cc2c1c(=O)c1cc(Cl)ccc1n2O (stereo unspecified) | 5 | 5 | 10.6 | – | 9.1 | 4 | 9.4 | – | 1 | 4.4 | – | – | – | – | – |
| CN(C)CCC/N=C1\CC(c2ccc(Cl)cc2Cl)Cc2nc3c(Cl)ccc(Cl)c3c(O)c21 (stereo unspecified) | – | – | – | 0 | 0 | – | – | – | – | 1.2 | – | – | – | – | – |
| CC(C/N=C1\CC(c2cccc(C(F)(F)F)c2)Cc2c1c(=O)c1cc(Cl)ccc1n2O)N(C)C (stereo unspecified) | 5 | 5 | 8.6 | – | 9.2 | 2 | 11.9 | 1 | – | 4 | – | – | – | – | – |
| O=C1CC(c2ccc(F)cc2)Cc2c1c(=O)c1cc(Cl)ccc1n2O (stereo unspecified) | 5 | 5 | 8.8 | – | 9.8 | 4 | 19.4 | 2 | 4 | 5 | – | – | – | – | – |
